# Compound activity (PubChem)
# Rows were chosen to be rich in hits. Some 2.6% of all compounds tested hit in one or more screens of this group.
# SENP7 block – SENP7 protease inhibitors, primary screen, biochemical, luminescence, uHTS; inhibition, % at 5 µM; recombinant SENP7, Z-RLRGG-aminoluciferin luminescence, 40 min; 1.5% of 330,000 active;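 active = inhibition above about 50% at the single test dose, limit read from the data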;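 note: plate controls were DMSO with enzyme for no effect and no enzyme buffer wells for full effect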
# SENP8 block-1 – SENP8 protease inhibitors, primary screen, biochemical, luminescence; Sentrin-specific protease 8 (Homo sapiens), Q96LD8; purified SENP8, Z-RLRGG-aminoluciferin cleavage; inhibition, % at 10 µM; 1.2% of 330,000 active; AID 2540, 2010; in the data active = inhibition above about 50%
# Target sequence (Q96LD8 whole entry, looked up): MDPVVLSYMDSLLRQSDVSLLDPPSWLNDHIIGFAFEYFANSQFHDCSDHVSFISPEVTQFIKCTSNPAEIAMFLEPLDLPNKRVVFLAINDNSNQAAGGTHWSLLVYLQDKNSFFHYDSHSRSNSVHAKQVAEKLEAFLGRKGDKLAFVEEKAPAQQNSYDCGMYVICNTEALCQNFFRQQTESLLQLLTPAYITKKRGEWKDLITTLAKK
# SENP6 block – SENP6 protease inhibitors, primary screen, biochemical, luminescence, uHTS. Sentrin-specific protease 6 (Homo sapiens), Q9GZR1. Recombinant SENP6 catalytic domain, aminoluciferin luminescence. inhibition, % at 10 µM. 1.8% of 330,000 active. AID 2599, 2010;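 active = inhibition above about 50% at the single tested dose, limit read from the data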;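 note: plate controls were DMSO wells with enzyme for no effect and DMSO wells lacking enzyme for full effect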
# Platelet DG rel – inhibitors of platelet dense granule secretion, primary screen, cell-based, MLPCN, human platelets; AID 1663, 2009; inhibition, %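 (compounds screened at 7.5 µM in platelet-rich plasma)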; 0.22% of 300,000 active; human platelet-rich plasma, SFLLRN dense granule ATP release, luminescence;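 active = mean replicate score, as percent of positive control, at or above 50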
# SENP8 block-2 – human SENP8 protease inhibitors, primary screen, biochemical, fluorescence, Nedd8 protein substrate, uHTS. Sentrin-specific protease 8 (Homo sapiens), Q96LD8. recombinant SENP8. inhibition, % at 20 µM. 0.64% of 360,000 active; in the data active = inhibition mostly above about 40%, no sharp cut-off; inactive = mostly below about 27%
# SENP1 FRET inh – human SENP1 catalytic domain inhibitors, primary screen, biochemical, FRET, uHTS; Sentrin-specific protease 1 (Homo sapiens), Q9P0U3; AID 624204, 2012; 0.21% of 360,000 active; inhibition, % at 10 µM; recombinant SENP1 catalytic domain, CyPet-SUMO1-YPet FRET cleavage;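 active = inhibition at least 30% at 10 µM, raw YFP signal under a set limit, fluorescence ratio 0.5 to 1.5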;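 note: 0% = enzyme with DMSO and 100% = no enzyme wells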
#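 Material – human SENP1 catalytic domain · Input – SENP1 enzyme, 20 pM final · Compound dosing – single concentration of 10 µM compound, 0.5% DMSO final · Timing – enzyme reaction for 50 min at room temperature, dark · Measured by – FRET fluorescence in CFP and YFP emission channels · Control set – no-enzyme wells low, DMSO-plus-enzyme wells high control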
# Starred values were filed as active, the others as inactive; i = inactive; . = no result shown.
SMILES,SENP7 block,SENP8 block-1,SENP6 block,Platelet DG rel,SENP8 block-2,SENP1 FRET inh
COC(=O)CC(c1ccc(F)cc1)n1c(C)ccc1C (centres undefined),3,0,-8,-3,8,-12
COc1cc([N+](=O)[O-])cc(/C=C2/SC(=S)N(Cc3ccccc3)C2=O)c1O,.,.,.,1,37,79*
CCN(CC)c1ccc(NC2=C(Cl)C(=O)c3ccccc3C2=O)cc1,.,.,.,.,50*,0
O=C1Nc2ccccc2/C1=N\N=C\c1ccc(O)c(O)c1,-13,-14,-11,2,57*,4
CCc1cc(C(=O)OC)c(NC(=O)CCC(=O)O)s1,5,2,4,0,7,-1
CC1CCN(S(=O)(=O)c2ccc3nc(N4CCN(c5ccccc5)CC4)ccc3c2)CC1,-5,-1,7,1,.,.
CS(=O)(=O)c1[nH]nc(-c2ccccc2)c1C#N,11,-9,-15,-10,13,2
Cn1c(N/N=C/c2cc3ccccc3nc2Cl)nc2ccccc21,0,-5,-8,60*,-132,-25
O=C(O)c1cc(NN=Nc2ccc(Br)cc2)cc([N+](=O)[O-])c1,15,11,52*,18,28,-1
Cc1cc2ccccc2c(=O)n1CC(=O)NCC(=O)N1CCN(c2ccccc2)CC1,3,0,8,1,-61,0
CC1=NN(c2ccccc2)C(=O)C1=C(C)C,5,0,-4,-4,41*,6
CC(=O)c1ccc(N(C(=O)Cn2nnc3ccccc32)C(C(=O)NC2CCCCC2)c2cn(C)nc2C)cc1 (centres undefined),.,.,.,-1,15,1
Cc1ccc(C(=O)N/N=C\c2ccc([N+](=O)[O-])s2)cn1,11,31,39,3,32,1
Cc1ccc(-c2csc(NC(=O)C3=COCCO3)n2)cc1,59*,33,70*,-3,-11,2
COc1ccc(CNCCS(=O)(=O)NN2CCOCC2)cc1,1,.,.,.,4,2
C=CCn1c(O)c(N=NC(=S)Nc2cccc(C)c2)c2ccccc21,-3,-3,10,5,42*,3
CN(C)c1ncc(C2=C(Cl)C(=O)C(N3CCCC3)=C(Cl)C2=O)s1,19,32,17,7,46*,-3
COc1ccccc1C(=O)Nc1nc2ccccc2[nH]1,101*,97*,98*,57*,-23,1
CCc1ccc(/C=C2\SC(=S)N(CCCC(=O)N3CCN(C)CC3)C2=O)cc1,.,.,.,.,41*,0
N#Cc1ccc(Oc2ccc(-c3nc4ccccc4nc3-c3ccccc3)cc2)cc1C#N,-3,-14,-24,-3,-187,2
Cc1ccc(N2C(=O)[C@@H]3[C@H](C2=O)C2c4ccccc4C=CN2[C@@H]3C(=O)c2ccco2)c(C)c1 (some centres undefined),51*,42,43,6,-123,6
O=C(Nc1ccc(Cl)cc1)c1ccc2snnc2c1,-15,-16,4,22,23,1
COc1ccc(/C=N/Nc2nc3ccccc3s2)cc1O,.,.,.,54*,-248,1
CC1=NN(Cc2ccccc2)C(=O)/C1=C\c1ccc(N(C)C)cc1,8,7,1,-17,40*,4
CN(C)c1ncnc2c1ncn2[C@H]1CN(Cc2ccncc2)C[C@@H](CO)O1,.,.,.,.,7,0
COc1ccc(CNC(=O)CCSCc2ccc(C)cc2)cc1,0,-3,19,-2,7,0
COc1cccc(OC)c1C(=O)Nc1nc2cc3c(cc2s1)OCO3,1,-8,-4,-9,-130,1
CSc1nnc(CSCc2ccc(Cl)cc2Cl)n1-c1ccccc1,1,-10,-9,1,11,1
COc1ccccc1C(=O)O/N=C(\N)c1ccc(Cl)cc1,24,13,-1,2,0,2
